Converted amounts (≈) assume the structure as drawn.
Columns and labels:
[1] = system: Mycobacterium tuberculosis; assay: Antimycobacterial activity against isoniazid/rifampicin-resistant Mycobacterium tuberculosis isolate 9160 after 7 days by microplate alamar blue assay; type: functional; settings: isolate 9160, 168 h
Outline: (§1)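 Microplate Alamar Blue Assay against clinical MDR M. tuberculosis isolates 11168 and 9160, both resistant to isoniazid and rifampicin. Read-out was fluorescence. MIC was the lowest concentration that reduced fluorescence by >90% versus the mean of replicate bacterium-only controls.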

[2] = system: Mycobacterium tuberculosis; assay: Antimycobacterial activity against isoniazid/rifampicin-resistant Mycobacterium tuberculosis isolate 11168 after 7 days by microplate alamar blue assay; type: functional; settings: isolate 11168, 168 h; outline: as §1

SMILES | MIC [1] [µg/mL] | MIC [2] [µg/mL]
Cc1ccc2nc(C)c(C(=O)NCCOc3ccc(Cl)cc3)n2c1 | 0.028 (≈ 0.0814 µM) | 0.025 (≈ 0.0727 µM)
Cc1cccc(OCCNC(=O)c2c(C)nc3ccc(C)cn23)c1 | 0.033 (≈ 0.102 µM) | 0.026 (≈ 0.0804 µM)
Cc1ccc2nc(C)c(C(=O)NCCOc3ccc(Br)cc3)n2c1 | 0.051 (≈ 0.131 µM) | 0.036 (≈ 0.0927 µM)
COc1cccc(OCCNC(=O)c2c(C)nc3ccc(C)cn23)c1 | 0.035 (≈ 0.103 µM) | 0.029 (≈ 0.0854 µM)
Cc1ccc2nc(C)c(C(=O)NCCOc3ccccc3C)n2c1 | 0.05 (≈ 0.155 µM) | 0.036 (≈ 0.111 µM)
COc1ccc(OCCNC(=O)c2c(C)nc3ccc(C)cn23)cc1 | 0.034 (≈ 0.1 µM) | 0.026 (≈ 0.0766 µM)
Cc1ccc2nc(C)c(C(=O)NCCOc3ccccc3)n2c1 | 0.047 (≈ 0.152 µM) | 0.03 (≈ 0.097 µM)
NNC(=O)c1ccncc1 [ISONIAZID] | > 40 | > 40
CO[C@H]1/C=C/O[C@@]2(C)Oc3c(C)c(O)c4c(O)c(c(/C=N/N5CCN(C)CC5)c(O)c4c3C2=O)NC(=O)/C(C)=C\C=C\[C@H](C)[C@H](O)[C@@H](C)[C@@H](O)[C@@H](C)[C@H](OC(C)=O)[C@@H]1C [RIFAMPIN] | 38.6 (≈ 47 µM) | 36.9 (≈ 44.8 µM)

Reference: ChEMBL document CHEMBL3864185, “Identification of N-(2-Phenoxyethyl)imidazo[1,2-a]pyridine-3-carboxamides as New Antituberculosis Agents” (ACS Med Chem Lett, 2016)
